These results are taken from article PMC411066 (BMC Medicine, 2004).

The nature of one data set: Serum digoxin. It is filed as in vivo, human. The procedure, abridged: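 Trough serum samples at steady state from 618 digoxin-monitoring patients, assayed by fluorescence polarization immunoassay. Orally given comedications were classed as P-gp inhibitors by PubMed search: Class I, documented in vivo effect on digoxin kinetics; Class II, in vitro inhibition only. Means ± SE from a General Linear Model adjusted for age, sex, digoxin dose and total prescribed drugs, covariates at their means.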

The test system of a further data set is P-gp. The settings on record: cited from earlier work.

Each structure is given as a SMILES string. Values joined by “and” are separate entries in the source; they are usually repeats but may differ in a detail not shown here. Identical values can stand only once.

For the compound `C[C@H]1O[C@@H](O[C@H]2[C@@H](O)C[C@H](O[C@H]3[C@@H](O)C[C@H](O[C@H]4CC[C@@]5(C)[C@H](CC[C@@H]6[C@@H]5C[C@@H](O)[C@]5(C)[C@@H](C7=CC(=O)OC7)CC[C@]65O)C4)O[C@@H]3C)O[C@@H]2C)C[C@H](O)[C@@H]1O` [digoxin], the “Adjusted S-digoxin mean ± SE” value in the data set “Serum digoxin” (patients taking one Class I P-gp inhibitor, N = 96) is 1.65 ± 0.07 nmol/L; in the data set “Serum digoxin” (patients taking one P-gp inhibitor, N = 204, multivariate), 1.51 ± 0.05 nmol/L; in “Serum digoxin” (patients taking three P-gp inhibitors, N = 8, multivariate), 2.00 ± 0.25 nmol/L; in the data set “Serum digoxin” (patients taking two Class I P-gp inhibitors, N = 17), 1.83 ± 0.07 nmol/L and 1.83 ± 0.17 nmol/L; in the data set “Serum digoxin” (patients taking two P-gp inhibitors, N = 78, multivariate) it was 1.59 ± 0.08 nmol/L; in the data set “Serum digoxin” (patients with ≥ 1 P-gp inhibitor, N = 290, adjusted for age, sex, digoxin dose and total number of prescribed drugs), 1.55 ± 0.04 nmol/L. Besides, in the data set “Serum digoxin” (patients taking one or two Class II P-gp inhibitors, differences not significant in the multivariate model), the “S-digoxin with Class II P-gp inhibitors compared with no P-gp inhibitors” value is recorded as “tended to have elevated S-digoxin levels”. In the data set “Serum digoxin” (patients with concomitant P-gp inhibitors, all patients on spironolactone excluded), the “S-digoxin mean ± SE” value is reported as 1.46 ± 0.05 nmol/L.

In the case of `CC[C@H](C)C(=O)O[C@H]1C[C@H](O)C=C2C=C[C@H](C)[C@H](CC[C@@H](O)C[C@@H](O)CC(=O)O)[C@H]21` [pravastatin], the “In vitro P-gp inhibition” value in the data set on P-gp is “not an in vitro P-gp inhibitor”.
